# Source: PMC2682635 (Psychopharmacology, 2009)
# Where “and” joins values, the source holds several entries; their conditions need not be identical. Equal values may be shown once. Entries after “also recorded” stand apart in the source; their conditions may differ. Read-outs that look alike come from different tables or passages of the source.
# How the values were obtained:
# [1] = tested on: baboons; assay: Fine-motor task; type: in vivo, Papio anubis; conditions: for Duration to complete the fine-motor task compared to vehicle: across 30, 60 and 120 min
# [2] = baboon
# [3] = humans, 25 mg/kg 1,4-BD; ref Thai et al. 2006; cited from earlier work
# [4] = tested on: rhesus monkeys; conditions: food-maintained operant procedure; ref McMahon et al. 2003; cited from earlier work
# [5] = tested on: baboons; assay: 30-min continuous behavioral observation session; type: in vivo, Papio anubis
# [6] = tested on: baboons; assay: Paper and pencil behavioral checklists; type: in vivo, Papio anubis; conditions: for Return to baseline for all observed behavioral effects, time postadministration: baboon (Papio anubis), in vivo, oral
# [7] = humans, 25 mg/kg 1,4-BD; ref Thai et al. 2006; cited from earlier work; remark: listed apart in the source
# [8] = tested on: baboons; assay: Food-maintained operant behavior procedure; type: in vivo, Papio anubis; conditions: for Time food-maintained behavior was suppressed after administration: high doses
# Summary of the method: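 Test compound or vehicle was diluted in water to 150 ml total and infused intragastrically. Sessions started at 9:00 am right after dosing. Food pellets were available 20 h/day on a fixed-ratio schedule via a Lindsley operandum. Pellets earned were counted in ten 2-h bins up to 20 h. Analysis was repeated-measures two-way ANOVA (dose × time), p<0.05.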
# [9] = in vivo; conditions: plasma, po
# [10] = 180 mg/kg, 60 to 90 min after drug
# [11] = 240 mg/kg, 60 to 90 min after drug
# [12] = 180 mg/kg, 2 h after administration, p<0.001
# [13] = 180 mg/kg, 4 h after administration
# [14] = 100 mg/kg, 60 to 90 min after drug
smiles,measurement,setting,value
"OCCCCO [1,4-BD, 1,4-butanediol]",Duration to complete the fine-motor task,"[1]; 180 mg/kg, 60 min postadministration, p<0.001",significantly increased
same,Duration to complete the fine-motor task,"[1]; 180 mg/kg, 120 min postadministration, p<0.001",significantly increased
same,Completion of the fine-motor task,[1]; 240 mg/kg,all subjects failed to complete the task within the maximum time of 120 s
same,Duration to complete the fine-motor task,"[1]; 240 mg/kg, 120 min postadministration, p<0.001",significantly increased
same,Duration to complete the fine-motor task,"[1]; any dose, 30-min postadministration",did not alter
same,"Maximum concentrations of 1,4-BD (range)","[2]; 32 mg/kg 1,4-BD",0.48 to 0.69 µg/mL
same,"T1/2 for GHB in plasma relative to T1/2 of 1,4-BD (fold longer)","[2]; 100 mg/kg 1,4-BD",five
same,"T1/2 for GHB in plasma relative to T1/2 of 1,4-BD (fold longer)","[2]; 180 mg/kg 1,4-BD",sevenfold
same,"Maximum concentration of GHB, range",[3],22.2−85.7 μg/ml
same,Mean maximum concentration of GHB,[3],45.6 µg/mL
same,Time after administration at which response rate was decreased,[4],150 min
same,Frequency of scratch/groom compared to vehicle,"[5]; 56 mg/kg, 60 to 90 min after drug",increased
same,Frequency of ataxia compared to vehicle,[5]; [10],significantly increased
same,Frequency of scratch/groom compared to vehicle,[5]; [10],increased
same,Frequency of tremor/jerks compared to vehicle,[5]; [10],significantly increased
same,Frequency of vomit/retch compared to vehicle,[5]; [10],significantly increased
same,Duration of lip droop compared to vehicle,[5]; [11],significantly increased
same,Frequency of ataxia compared to vehicle,[5]; [11],significantly increased
same,Frequency of tremor/jerks compared to vehicle,[5]; [11],significantly increased
same,Frequency of vomit/retch compared to vehicle,[5]; [11],significantly increased
same,Time lying down compared to vehicle,[5]; [11],significantly increased
same,"Duration of effects in ≥50% of subjects, ataxia",[6]; 180 mg/kg IG,4.0 h
same,"Duration of effects in ≥50% of subjects, lip droop",[6]; 180 mg/kg IG,2.5 h
same,"Duration of effects in ≥50% of subjects, tremor/jerk",[6]; 180 mg/kg IG,5.0 h
same,"Duration of effects in ≥50% of subjects, vomit",[6]; 180 mg/kg IG,2.5 h
same,"Number of subjects at maximal effect, ataxia",[6]; 180 mg/kg IG,4/4
same,"Number of subjects at maximal effect, lip droop",[6]; 180 mg/kg IG,2/4
same,"Number of subjects at maximal effect, tremor/jerk",[6]; 180 mg/kg IG,4/4
same,"Number of subjects at maximal effect, vomit",[6]; 180 mg/kg IG,3/4
same,"Recovery of baseline (100% of subjects), ataxia",[6]; 180 mg/kg IG,7.0 h
same,"Recovery of baseline (100% of subjects), lip droop",[6]; 180 mg/kg IG,4.0 h
same,"Recovery of baseline (100% of subjects), tremor/jerk",[6]; 180 mg/kg IG,7.5 h
same,"Recovery of baseline (100% of subjects), vomit",[6]; 180 mg/kg IG,7.5 h
same,"Time to maximal effects, ataxia",[6]; 180 mg/kg IG,2.0 h
same,"Time to maximal effects, lip droop",[6]; 180 mg/kg IG,2 h and 2.0 h
same,"Time to maximal effects, tremor/jerk",[6]; 180 mg/kg IG,1.0 h
same,"Time to maximal effects, vomit",[6]; 180 mg/kg IG,2.5 h
same,"Duration of effects in ≥50% of subjects, ataxia",[6]; 240 mg/kg IG,4.0 h
same,"Duration of effects in ≥50% of subjects, lip droop",[6]; 240 mg/kg IG,3.5 h
same,"Duration of effects in ≥50% of subjects, tremor/jerk",[6]; 240 mg/kg IG,6.0 h
same,"Duration of effects in ≥50% of subjects, vomit",[6]; 240 mg/kg IG,1.0 h
same,"Number of subjects at maximal effect, ataxia",[6]; 240 mg/kg IG,4/4
same,"Number of subjects at maximal effect, lip droop",[6]; 240 mg/kg IG,3/4
same,"Number of subjects at maximal effect, tremor/jerk",[6]; 240 mg/kg IG,4/4
same,"Number of subjects at maximal effect, vomit",[6]; 240 mg/kg IG,3/4
same,"Recovery of baseline (100% of subjects), ataxia",[6]; 240 mg/kg IG,6.0 h
same,"Recovery of baseline (100% of subjects), lip droop",[6]; 240 mg/kg IG,5.0 h
same,"Recovery of baseline (100% of subjects), tremor/jerk",[6]; 240 mg/kg IG,8.0 h
same,"Recovery of baseline (100% of subjects), vomit",[6]; 240 mg/kg IG,7.5 h
same,"Time to maximal effects, ataxia",[6]; 240 mg/kg IG,2.0 h
same,"Time to maximal effects, lip droop",[6]; 240 mg/kg IG,1−2 h and 1 h and 1.0 h
same,"Time to maximal effects, tremor/jerk",[6]; 240 mg/kg IG,2.0 h
same,"Time to maximal effects, vomit",[6]; 240 mg/kg IG,1.0 h
same,Time at which lip droop continued in half of the subjects,[6]; 180 and 240 mg/kg,2.5−3.5 h
same,Time postadministration by which lip droop was no longer observed,[6]; 180 and 240 mg/kg,≤ 5 h
same,"Return to baseline for all observed behavioral effects, time postadministration",[6],7−8 h
same,"Maximum concentration of 1,4-BD, range",[7],0.33−14.4 μg/ml
same,"Mean maximum concentration of 1,4-BD",[7],3.84 µg/mL
same,Food-maintained behavior compared to vehicle,"[8]; 56 mg/kg, 4 h after administration, p<0.05",increases
same,Food-maintained behavior compared to vehicle,[8]; [12],decreased
same,Food-maintained behavior compared to vehicle,[8]; [13],decreased
same,Food-maintained behavior compared to vehicle,"[8]; 240 mg/kg, 2 h postadministration, p<0.001",decreased
same,Food-maintained behavior compared to vehicle,"[8]; 240 mg/kg, 4 h postadministration, p<0.05",decreased
same,Time food-maintained behavior was suppressed after administration,[8],4 h
same,AUC,"[9]; monkey, 32 mg/kg",33.4 µM·h
same,Cmax,"[9]; monkey, 32 mg/kg",5.3 to 7.7 µM
same,half-life,"[9]; monkey, 32 mg/kg",248 min
same,AUC,"[9]; monkey, 100 mg/kg",612 µM·h
same,Cmax,"[9]; monkey, 100 mg/kg",47.8 to 590 µM
same,half-life,"[9]; monkey, 100 mg/kg",35.3 min
same,AUC,"[9]; monkey, 180 mg/kg",942 µM·h
same,Cmax,"[9]; monkey, 180 mg/kg",289 to 1100 µM
same,half-life,"[9]; monkey, 180 mg/kg",42.7 min
same,Tmax,[9],30 min
same,half-life,[9]; 100 mg/kg,< 60 min
same,half-life,[9]; 180 mg/kg,< 60 min
"O=C1CCCO1 [GBL, Gamma-butyrolactone]",Duration to complete the fine-motor task compared to vehicle,"[1]; 100 mg/kg, p<0.001",increased
same,Duration to complete the fine-motor task compared to vehicle,"[1]; 180 mg/kg, p<0.001",increased
same,Time after administration at which response rate was decreased,[4],90 min
same,Duration of lip droop compared to vehicle,[5]; [14],significantly increased
same,Frequency of ataxia compared to vehicle,[5]; [14],significantly increased
same,Frequency of scratch/groom compared to vehicle,[5]; [14],significantly increased
same,Frequency of tremor/jerks compared to vehicle,[5]; [14],significantly increased
same,Duration of lip droop compared to vehicle,[5]; [10],significantly higher
same,Duration of lying down compared to vehicle,[5]; [10],increased
same,Frequency of ataxia compared to vehicle,[5]; [10],significantly higher
same,Frequency of scratch/groom compared to vehicle,[5]; [10],decreased
same,Frequency of tremor/jerks compared to vehicle,[5]; [10],significantly higher
same,Frequency of vomit/retch compared to vehicle,[5]; [10],increased
same,Observed effects of the high dose,"[5]; 240 mg/kg, once in one subject (HA), data not shown","resulted in convulsions; also recorded: vomit/retch, ataxia, tremor/jerks, sedation/anesthesia, and seizures; also recorded: both seizures and catalepsy"
same,"Time to maximal effect, ataxia",[6]; 100 mg/kg,30 min
same,"Time to maximal effect, tremor/jerks",[6]; 100 mg/kg,30 min
same,"Duration of effects in ≥50% of subjects, ataxia",[6]; 100 mg/kg IG,1.0 h
same,"Duration of effects in ≥50% of subjects, lip droop",[6]; 100 mg/kg IG,2.0 h
same,"Duration of effects in ≥50% of subjects, vomit",[6]; 100 mg/kg IG,1.0 h
same,"Number of subjects at maximal effect, ataxia",[6]; 100 mg/kg IG,3/4
same,"Number of subjects at maximal effect, lip droop",[6]; 100 mg/kg IG,3/4
same,"Number of subjects at maximal effect, tremor/jerk",[6]; 100 mg/kg IG,1/4
same,"Number of subjects at maximal effect, vomit",[6]; 100 mg/kg IG,2/4
same,"Recovery of baseline (100% of subjects), ataxia",[6]; 100 mg/kg IG,2.5 h
same,"Recovery of baseline (100% of subjects), lip droop",[6]; 100 mg/kg IG,3.5 h
same,"Recovery of baseline (100% of subjects), vomit",[6]; 100 mg/kg IG,2.0 h
same,"Time to maximal effects, ataxia",[6]; 100 mg/kg IG,0.5 h
same,"Time to maximal effects, lip droop",[6]; 100 mg/kg IG,1.0 h
same,"Time to maximal effects, tremor/jerk",[6]; 100 mg/kg IG,0.5 h
same,"Time to maximal effects, vomit",[6]; 100 mg/kg IG,1 h and 1.0 h
same,"Time to maximal effect, ataxia",[6]; 180 mg/kg,30 min
same,"Time to maximal effect, tremor/jerks",[6]; 180 mg/kg,30 min
same,"Duration of effects in ≥50% of subjects, ataxia",[6]; 180 mg/kg IG,4 h and 4.0 h
same,"Duration of effects in ≥50% of subjects, lip droop",[6]; 180 mg/kg IG,2.5 h
same,"Duration of effects in ≥50% of subjects, tremor/jerk",[6]; 180 mg/kg IG,5 h and 5.0 h
same,"Duration of effects in ≥50% of subjects, vomit",[6]; 180 mg/kg IG,1.0 h
same,"Number of subjects at maximal effect, ataxia",[6]; 180 mg/kg IG,4/4
same,"Number of subjects at maximal effect, lip droop",[6]; 180 mg/kg IG,4/4
same,"Number of subjects at maximal effect, tremor/jerk",[6]; 180 mg/kg IG,4/4
same,"Number of subjects at maximal effect, vomit",[6]; 180 mg/kg IG,4/4
same,"Recovery of baseline (100% of subjects), ataxia",[6]; 180 mg/kg IG,6.0 h
same,"Recovery of baseline (100% of subjects), lip droop",[6]; 180 mg/kg IG,6.0 h
same,"Recovery of baseline (100% of subjects), tremor/jerk",[6]; 180 mg/kg IG,6.0 h
same,"Recovery of baseline (100% of subjects), vomit",[6]; 180 mg/kg IG,2.0 h
same,"Time to maximal effects, ataxia",[6]; 180 mg/kg IG,0.5 h
same,"Time to maximal effects, lip droop",[6]; 180 mg/kg IG,0.5 h
same,"Time to maximal effects, tremor/jerk",[6]; 180 mg/kg IG,0.5 h
same,"Time to maximal effects, vomit",[6]; 180 mg/kg IG,1 h and 1.0 h
same,"Return to baseline for all observed behavioral effects, time postadministration",[6],≤ 6 h
same,Food-maintained behavior compared to vehicle,"[8]; 100 mg/kg, 2 h after administration, p<0.001",decreased
same,Food-maintained behavior compared to vehicle,[8]; [12],decreased
same,Food-maintained behavior compared to vehicle,[8]; [13],decreased
same,Food-maintained behavior,"[8]; 240 mg/kg, one subject (HA), data not shown",suppressed over the entire 20 h
same,Increase of food-maintained behavior,[8]; all doses tested,none of the doses increased
same,Time food-maintained behavior was suppressed after administration,[8],4 h
